The values that follow come from ChEMBL document CHEMBL1250458, “Targeting the ICB2 site of the topoisomerase IIalpha promoter with a formamido-pyrrole-imidazole-pyrrole H-pin polyamide” (Bioorg Med Chem, 2010).

The source made the active and inactive calls. No cut-off for these calls is given here. Bounds are passed on as bounds.

For assay [1], the system named is Nucleic Acid. The experiment in a line: Binding affinity to ICB2 site of topoisomerase 2alpha cognate sequence ATCGAT by isothermal titration microcalorimetry. In kind it is nucleic-acid assay. An outline of the steps:
(§1)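 ITC at 25 °C in PO45 buffer. Compound (100 µM) titrated into 2 µM DNA as 50 injections every 240 s after a 300 s delay. A linear fit was subtracted from the integrated heats to remove non-specific heat, giving ΔH.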

Assay [2] concerns Nucleic Acid. The experiment in a line: Binding affinity to ICB2 site of topoisomerase 2alpha cognate sequence TACGAT by circular dichroism spectra analysis. The format is nucleic-acid assay. The procedure, abridged: (§2)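 CD spectra recorded in a 1 mm cuvette with 2.4 nm bandpass, integration time set as a function of PMT high volts. PO45 buffer (10 mM phosphate, 50 mM Na+, 1 mM EDTA, pH 6.2); run in duplicate.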

The test system of assay [3] is Nucleic Acid. The experiment in a line: Binding affinity to ICB2 site of topoisomerase 2alpha non-cognate AAATTT assessed as change in melting temperature at 3 uM by thermal denaturation. The format is nucleic-acid assay. An outline of the steps: (§3)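 Thermal melting by UV spectrophotometry: DNA hairpin 1 µM with compound 3 µM in PO40 buffer (10 mM phosphate, 12.5 mM Na+, 1 mM EDTA, pH 6.2). ΔTm taken as the difference in Tm between ligand-bound and free DNA.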

Assay [4] concerns Nucleic Acid. The experiment in a line: Binding affinity to ICB2 site of topoisomerase 2alpha cognate sequence TACGAT by isothermal titration microcalorimetry. The format is nucleic-acid assay. The procedure, abridged:
as §1

Assay [5] relates to Nucleic Acid. The experiment in a line: Binding affinity to ICB2 site of topoisomerase 2alpha cognate sequence ATCGAT at 2 uM after 30 mins by DNase I footprinting assay. In kind it is nucleic-acid assay. The procedure, abridged:
(§4)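 DNase I footprinting on a PCR-made radiolabeled 131-bp fragment. The fragment was incubated 30 min at room temperature with drug in TN buffer (10 mM Tris, 10 mM NaCl, pH 7). It was then cleaved 3 min with 0.02 U DNase I in buffer containing Mg2+/Mn2+ (pH 8.0) and stopped on dry ice. Products were resolved on a denaturing 10% polyacrylamide urea gel.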

Assay [6] relates to Nucleic Acid. The experiment in a line: Binding affinity to ICB2 site of topoisomerase 2alpha cognate sequence ATCGAT at 6 molar equivalent concentration by circular dichroism spectra analysis. The format is nucleic-acid assay. An outline of the steps: as §2
The subject of assay [7] is Nucleic Acid. The experiment in a line: Binding affinity to ICB2 site of topoisomerase 2alpha cognate sequence TACGAT assessed as change in melting temperature at 3 uM by thermal denaturation. In kind it is nucleic-acid assay. An outline of the steps: as §3
Assay [8] has as its system Nucleic Acid. The experiment in a line: Binding affinity to biotinylated ICB2 site of topoisomerase 2alpha cognate sequence ATCGAT by surface plasmon resonance assay. In kind it is nucleic-acid assay. The procedure, abridged:
(§5)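 SPR at 25 °C with biotinylated DNA hairpins immobilized on a chip, in cacodylic acid buffer pH 6.25 with 0.1 M NaCl. Compound injected at a range of concentrations (up to 4 µM) at 25 µL/min with 400 s dissociation; surface regenerated with glycine pH 2.5. Keq derived from steady-state fits.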

For a further assay, the system named is B16. The experiment in a line: Cytotoxicity against mouse B16 cells after 72 hrs by MTT assay. The format is cell-based. The note with it: B16, 72 h. An outline of the steps:
(§6)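 Cells exposed to a compound concentration gradient for 72 h, then MTT added and developed 4 h. Absorbance read; IC50 taken as the concentration giving 50% growth inhibition versus untreated control.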

A further assay has as its system NIH3T3. The experiment in a line: Inhibition of topoisomerase 2alpha expression in mouse NIH/3T3 cells up to 80 uM after 4 to 24 hrs by Western blotting. In kind it is functional, cell-based. An outline of the steps:
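NIH 3T3 cells held at confluence for 96 h, then treated with compound (40 and 80 µM) for 6 and 24 h. Nuclear extract (50 µg) immunoblotted with polyclonal topoIIα antibody (1:1000), detected by ECL. Lamin A/C used as loading control.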

The test system of assay [9] is Nucleic Acid. The experiment in a line: Binding affinity to ICB2 site of topoisomerase 2alpha cognate sequence ATCGAT assessed as change in melting temperature at 3 uM by thermal denaturation. The format is nucleic-acid assay. An outline of the steps:
as §3

Assay [10] deals with Nucleic Acid. The experiment in a line: Binding affinity to biotin labeled ICB2 site of topoisomerase 2alpha non-cognate AAATTT by surface plasmon resonance assay. In kind it is nucleic-acid assay. An outline of the steps: as §5
Assay [11] relates to Nucleic Acid. The experiment in a line: Inhibition of nuclear factor Y binding to ICB2 site of topoisomerase 2alpha cognate sequence TACGAT in mouse NIH/3T3 cells at > 3 uM treated after addition of probe by electrophoretic mobility shift assay. To be noted: NIH3T3. The format is cell-based.
Assay [12] concerns Nucleic Acid. The experiment in a line: Inhibition of nuclear factor Y binding to ICB2 site of topoisomerase 2alpha cognate sequence TACGAT in mouse NIH/3T3 cells at > 3 uM preincubated for 1 hr by electrophoretic mobility shift assay. The note with it: NIH3T3. The format is cell-based.
For assay [13], the system named is Nucleic Acid. The experiment in a line: Binding affinity to ICB2 site of topoisomerase 2alpha cognate sequence ATCGAT at 1 uM after 30 mins by DNase I footprinting assay. In kind it is nucleic-acid assay. The procedure, abridged: as §4
The test system of another assay is L1210. The experiment in a line: Cytotoxicity against mouse L1210 cells after 72 hrs by MTT assay. To be noted: L1210, 72 h. In kind it is cell-based. The procedure, abridged:
as §6

Assay [14] relates to Nucleic Acid. The experiment in a line: Binding affinity to ICB2 site of topoisomerase 2alpha non-cognate AAATTT by isothermal titration microcalorimetry. The format is nucleic-acid assay. The procedure, abridged:
as §1

Take `CN(C)CCCNC(=O)c1cc(NC(=O)c2nc(NC(=O)c3cc(NC=O)cn3CCOCCOCCn3cc(NC=O)cc3C(=O)Nc3cn(C)c(C(=O)Nc4cc(C(=O)NCCCN(C)C)n(C)c4)n3)cn2C)cn1C`: the result with Nucleic Acid [1], in the assay on Nucleic Acid [2], in the assay on Nucleic Acid [4], with Nucleic Acid [5], with Nucleic Acid [6] and in the assay with Nucleic Acid [11] was Active. For the same compound, the result in the assay on Nucleic Acid [12] and with Nucleic Acid [13] was Active. Besides, the ΔTm in the assay with Nucleic Acid [3] is 4 °C; in the assay with Nucleic Acid [7], 3 °C; in the assay with Nucleic Acid [9] it was 6 °C. Further, the Ke in the assay with Nucleic Acid [8] was 5 ×10⁵ /M. For the same compound, the IC50 in the assay with B16 and in the assay on L1210 was more than 100 µM throughout. For the same compound, the outcome with NIH3T3 and in the assay on Nucleic Acid [14] was inactive. The Ke result in the assay with Nucleic Acid [10] was “inactive”.

On to `CN(C)CCCNC(=O)c1cc(NC(=O)c2nc(NC(=O)c3cc(NC=O)cn3C)cn2C)cn1C`, for which the result in the assay with Nucleic Acid [5] was Active. Further, the result with Nucleic Acid [13] was inactive.
